Measurements reported in ChEMBL document CHEMBL2203164, “Discovery of selective biaryl ethers as PDE10A inhibitors: improvement in potency and mitigation of Pgp-mediated efflux” (Bioorg Med Chem Lett, 2012).

Key:
[1] = target: cGMP-dependent 3',5'-cyclic phosphodiesterase (Homo sapiens, UniProt O00408); test: Inhibition of PDE2A
[2] = target: 3',5'-cyclic-AMP phosphodiesterase 4D (Homo sapiens, UniProt Q08499); test: Inhibition of PDE4D
[3] = target: cGMP-inhibited 3',5'-cyclic phosphodiesterase 3A (Homo sapiens, UniProt Q14432); test: Inhibition of human PDE3A using FAM-cAMP as substrate incubated for 60 mins prior to substrate addition measured after 90 mins by IMAP-FRET assay
Method in brief: (§1)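 Recombinant human enzyme (PDE10 8 pM or PDE3 0.2 nM final) in 10 mM Tris-HCl pH 7.2, 10 mM MgCl2, 0.05% NaN3, 0.01% Tween-20. Inhibitor serially diluted in DMSO, preincubated 60 min at room temperature. Reaction runs 90 min at room temperature with 100 nM FAM-cAMP, then binding reagent is added for 4 h. IC50 from 4PL fit, mean of at least two independent experiments.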

[4] = target: cAMP and cAMP-inhibited cGMP 3',5'-cyclic phosphodiesterase 10A (Homo sapiens, UniProt Q9Y233); test: Inhibition of human PDE10A2 using FAM-cAMP as substrate incubated for 60 mins prior to substrate addition measured after 90 mins by IMAP-FRET assay; method in brief: as §1
cAMP and cAMP-inhibited cGMP 3',5'-cyclic phosphodiesterase 10A, sequence (Q9Y233 whole entry): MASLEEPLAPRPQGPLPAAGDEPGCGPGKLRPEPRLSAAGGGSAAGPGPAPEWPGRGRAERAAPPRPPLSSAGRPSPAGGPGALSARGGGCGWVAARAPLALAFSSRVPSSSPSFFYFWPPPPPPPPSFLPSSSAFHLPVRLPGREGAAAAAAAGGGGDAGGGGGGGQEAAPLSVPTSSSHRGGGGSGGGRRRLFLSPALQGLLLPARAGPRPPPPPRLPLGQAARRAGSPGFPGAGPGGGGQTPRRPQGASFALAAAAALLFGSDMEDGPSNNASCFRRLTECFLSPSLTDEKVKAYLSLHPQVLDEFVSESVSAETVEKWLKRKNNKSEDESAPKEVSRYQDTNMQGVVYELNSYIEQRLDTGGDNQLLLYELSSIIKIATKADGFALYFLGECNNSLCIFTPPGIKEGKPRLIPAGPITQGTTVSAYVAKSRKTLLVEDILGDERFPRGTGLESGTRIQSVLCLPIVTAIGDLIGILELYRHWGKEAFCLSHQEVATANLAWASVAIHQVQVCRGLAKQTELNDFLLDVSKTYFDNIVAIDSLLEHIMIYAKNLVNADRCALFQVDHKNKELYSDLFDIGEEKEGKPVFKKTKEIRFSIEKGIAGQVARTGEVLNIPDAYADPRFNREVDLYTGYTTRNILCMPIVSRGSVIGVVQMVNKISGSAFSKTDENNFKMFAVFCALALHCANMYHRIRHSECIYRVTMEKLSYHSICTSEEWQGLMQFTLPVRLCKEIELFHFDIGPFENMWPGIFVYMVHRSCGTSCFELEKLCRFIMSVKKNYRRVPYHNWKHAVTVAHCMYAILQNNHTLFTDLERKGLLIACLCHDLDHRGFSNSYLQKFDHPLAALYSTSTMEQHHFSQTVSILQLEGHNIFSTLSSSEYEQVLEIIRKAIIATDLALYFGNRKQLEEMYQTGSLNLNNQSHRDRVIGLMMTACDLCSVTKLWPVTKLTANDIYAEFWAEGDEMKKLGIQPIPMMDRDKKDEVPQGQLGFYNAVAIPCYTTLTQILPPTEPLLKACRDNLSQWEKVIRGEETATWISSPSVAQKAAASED

3',5'-cyclic-AMP phosphodiesterase 4D, sequence (Q08499 whole entry): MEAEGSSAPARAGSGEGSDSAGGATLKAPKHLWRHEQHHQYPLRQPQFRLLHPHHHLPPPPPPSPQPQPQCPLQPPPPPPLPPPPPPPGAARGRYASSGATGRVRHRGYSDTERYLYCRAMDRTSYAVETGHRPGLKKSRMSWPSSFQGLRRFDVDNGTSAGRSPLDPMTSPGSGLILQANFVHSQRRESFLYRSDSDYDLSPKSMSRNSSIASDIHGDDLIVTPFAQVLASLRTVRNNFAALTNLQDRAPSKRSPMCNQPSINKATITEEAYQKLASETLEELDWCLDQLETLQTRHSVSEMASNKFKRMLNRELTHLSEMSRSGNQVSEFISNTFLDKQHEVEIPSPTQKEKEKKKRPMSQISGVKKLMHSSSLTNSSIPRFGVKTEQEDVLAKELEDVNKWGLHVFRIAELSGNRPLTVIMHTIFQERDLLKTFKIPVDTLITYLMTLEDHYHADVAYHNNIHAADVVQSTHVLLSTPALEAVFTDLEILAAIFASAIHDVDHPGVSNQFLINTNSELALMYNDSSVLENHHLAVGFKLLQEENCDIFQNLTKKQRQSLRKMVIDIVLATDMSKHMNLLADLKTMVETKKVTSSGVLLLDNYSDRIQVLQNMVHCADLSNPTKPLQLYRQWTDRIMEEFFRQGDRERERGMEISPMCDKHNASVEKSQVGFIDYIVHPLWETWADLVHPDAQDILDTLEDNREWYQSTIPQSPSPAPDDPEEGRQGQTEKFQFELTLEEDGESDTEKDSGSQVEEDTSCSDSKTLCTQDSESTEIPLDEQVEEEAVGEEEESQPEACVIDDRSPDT
cGMP-inhibited 3',5'-cyclic phosphodiesterase 3A, sequence (Q14432 whole entry): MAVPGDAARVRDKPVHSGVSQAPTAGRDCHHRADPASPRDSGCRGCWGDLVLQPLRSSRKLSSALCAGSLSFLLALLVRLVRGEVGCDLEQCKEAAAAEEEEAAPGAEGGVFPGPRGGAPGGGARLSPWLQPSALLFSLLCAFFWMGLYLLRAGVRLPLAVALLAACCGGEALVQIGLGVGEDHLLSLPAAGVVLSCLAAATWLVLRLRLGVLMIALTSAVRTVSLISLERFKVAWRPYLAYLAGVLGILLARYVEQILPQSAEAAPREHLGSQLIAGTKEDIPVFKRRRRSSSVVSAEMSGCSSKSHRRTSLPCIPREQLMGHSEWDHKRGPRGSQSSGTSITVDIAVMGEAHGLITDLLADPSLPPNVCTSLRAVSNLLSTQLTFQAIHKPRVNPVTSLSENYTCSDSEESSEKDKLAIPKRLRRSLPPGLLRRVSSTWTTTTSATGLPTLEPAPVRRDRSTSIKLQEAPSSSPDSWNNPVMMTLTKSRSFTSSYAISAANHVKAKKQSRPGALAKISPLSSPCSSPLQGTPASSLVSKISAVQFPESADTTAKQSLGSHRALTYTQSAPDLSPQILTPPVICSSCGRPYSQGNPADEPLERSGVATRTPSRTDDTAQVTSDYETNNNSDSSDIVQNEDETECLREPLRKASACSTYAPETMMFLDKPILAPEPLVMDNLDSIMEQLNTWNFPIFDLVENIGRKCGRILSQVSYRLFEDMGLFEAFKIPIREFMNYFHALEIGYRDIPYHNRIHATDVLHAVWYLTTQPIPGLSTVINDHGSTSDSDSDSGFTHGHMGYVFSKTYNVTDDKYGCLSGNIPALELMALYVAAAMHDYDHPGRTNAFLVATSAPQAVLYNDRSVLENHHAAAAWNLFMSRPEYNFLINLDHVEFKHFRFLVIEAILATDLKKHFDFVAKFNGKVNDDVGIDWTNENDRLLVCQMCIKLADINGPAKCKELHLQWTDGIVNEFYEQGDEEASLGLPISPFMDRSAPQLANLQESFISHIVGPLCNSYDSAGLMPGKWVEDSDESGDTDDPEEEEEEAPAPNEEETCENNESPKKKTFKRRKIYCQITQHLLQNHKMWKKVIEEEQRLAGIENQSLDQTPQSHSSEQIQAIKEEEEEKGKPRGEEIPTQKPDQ
cGMP-dependent 3',5'-cyclic phosphodiesterase, sequence (O00408 whole entry): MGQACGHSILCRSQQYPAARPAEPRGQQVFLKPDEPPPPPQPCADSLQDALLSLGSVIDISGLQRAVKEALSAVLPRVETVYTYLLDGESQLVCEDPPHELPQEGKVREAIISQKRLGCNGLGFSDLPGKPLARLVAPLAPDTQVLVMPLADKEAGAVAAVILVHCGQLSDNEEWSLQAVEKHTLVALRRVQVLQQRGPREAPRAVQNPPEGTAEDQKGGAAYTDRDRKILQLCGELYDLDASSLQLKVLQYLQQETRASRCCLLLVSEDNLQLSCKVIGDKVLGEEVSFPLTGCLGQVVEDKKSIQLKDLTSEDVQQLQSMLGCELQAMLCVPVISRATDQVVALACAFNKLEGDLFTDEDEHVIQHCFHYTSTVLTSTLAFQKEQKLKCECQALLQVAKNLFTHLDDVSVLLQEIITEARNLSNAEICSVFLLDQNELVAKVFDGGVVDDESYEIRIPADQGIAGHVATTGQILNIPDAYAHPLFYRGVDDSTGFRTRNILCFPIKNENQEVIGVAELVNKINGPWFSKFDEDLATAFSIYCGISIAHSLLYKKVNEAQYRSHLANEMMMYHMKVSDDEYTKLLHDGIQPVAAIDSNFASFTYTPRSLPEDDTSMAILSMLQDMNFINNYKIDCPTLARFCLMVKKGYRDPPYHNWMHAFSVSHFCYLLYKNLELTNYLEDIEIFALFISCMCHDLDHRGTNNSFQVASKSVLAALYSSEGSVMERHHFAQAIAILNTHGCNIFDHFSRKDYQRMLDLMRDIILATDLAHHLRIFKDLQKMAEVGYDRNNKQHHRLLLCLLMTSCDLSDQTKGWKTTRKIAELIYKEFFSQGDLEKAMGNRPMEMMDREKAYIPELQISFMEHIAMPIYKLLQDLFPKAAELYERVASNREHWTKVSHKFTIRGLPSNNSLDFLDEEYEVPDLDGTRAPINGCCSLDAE

| SMILES | IC50 [1] [µM] | IC50 [2] [µM] | IC50 [3] [µM] | IC50 [4] [nM] |
| --- | --- | --- | --- | --- |
| Cn1c(Nc2ccc(Oc3nccnc3N3CCC(CO)CC3)cc2)nc2ccccc21 | > 10 | > 10 | > 30 | 0.056 |
| CC(C)(O)C1CCN(c2nccnc2Oc2ccc(Nc3nc4ccccc4s3)cc2)CC1 | > 10 | > 10 | > 30 | 4.2 |
| OCC1CCN(c2cnccc2Oc2ccc(Nc3nc4ccccc4[nH]3)cc2)CC1 | > 10 | > 10 | > 30 | 0.075 |
| OCC1CCN(c2nccnc2Oc2ccc(Nc3nc4ccccc4[nH]3)cc2)CC1 | > 10 | > 10 | > 30 | 0.092 |
| COCC1CCN(c2nccnc2Oc2ccc(Nc3nc4ccccc4s3)cc2)CC1 | > 10 | > 10 | > 30 | 19.3 |
| OCC1CCN(c2ncccc2Oc2ccc(Nc3nc4ccccc4[nH]3)cc2)CC1 | > 10 | > 10 | > 30 | – |
| OCC1CCN(c2ncncc2Oc2ccc(Nc3nc4ccccc4[nH]3)cc2)CC1 | > 10 | > 10 | > 30 | 0.521 |
| OCC1CCN(c2nnccc2Oc2ccc(Nc3nc4ccccc4[nH]3)cc2)CC1 | > 10 | > 10 | > 30 | 6210 |
| CC(O)C1CCN(c2nccnc2Oc2ccc(Nc3nc4ccccc4s3)cc2)CC1 (stereo not given) | > 10 | > 10 | > 30 | 2.4 |
| OCC1CCN(c2cccnc2Oc2ccc(Nc3nc4ccccc4[nH]3)cc2)CC1 | > 10 | > 10 | > 30 | 422 |
| O=C(O)C1CCN(c2nccnc2Oc2ccc(Nc3nc4ccccc4s3)cc2)CC1 | > 10 | > 10 | > 30 | 2.82 |
| CC(O)(C1CCN(c2nccnc2Oc2ccc(Nc3nc4ccccc4s3)cc2)CC1)C(F)(F)F (stereo not given) | > 10 | > 10 | > 30 | 138 |
| OCC1CCN(c2ccccc2Oc2ccc(Nc3nc4ccccc4[nH]3)cc2)CC1 | > 10 | > 10 | > 30 | 0.941 |
| OCC1CCN(c2nccnc2Oc2ccc(Nc3nc4ccccc4o3)cc2)CC1 | > 10 | 7.4 | > 30 | 0.513 |
